Experimental findings from ChEMBL document CHEMBL4819032, “Structure-based design of highly selective 2,4,5-trisubstituted pyrimidine CDK9 inhibitors as anti-cancer agents” (Eur J Med Chem, 2021) are described below.

The test system of experiment [1] is A2780. Briefly: Growth inhibition of human A2780 cells after 48 hrs by MTT assay. The format is functional. In general terms: Tetrazolium assays rely on reduction of a dye to a coloured formazan, in cell work by metabolically active cells.
The next experiment is filed under the species Homo sapiens. Briefly: Selectivity index, ratio of Ki for inhibition of recombinant human full length CDK2/Cyclin A to Ki for inhibition of recombinant human full length CDK9/Cyclin T1. Summed up:
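Ratio of apparent Ki values for the two CDK/cyclin complexes. Each Ki is derived from an IC50 (10-point radiometric dose-response, ATP at Km(app)) using the kinase's Km(ATP). The selectivity index is defined as Ki(CDK2)/Ki(CDK9).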

Experiment [2] has as its system A2780. Kind of experiment: Induction of apoptosis in human A2780 cells assessed as reduction in Mcl-1 protein expression at 5 uM after 6 to 12 hrs by Western blot analysis. It is filed as functional, cell-based. Conditions: time 6-12 hrs. In short, it runs like this: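 A2780 cells treated for 6 or 12 h, then lysates analysed by Western blotting.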
In experiment [3] the test system is HCT-116. Briefly: Induction of apoptosis in human HCT-116 cells assessed as reduction in XIAP protein expression after 24 hrs by Western blot analysis. It is filed as functional, cell-based. The settings on record: dose 0.5-5 µM. (Immunoblotting shows a protein as a band on a membrane.)
Experiment [4] deals with A2780. Kind of experiment: Induction of cell cycle arrest in human A2780 cells assessed as accumulation at G2/M phase at 2 uM after 24 hrs by propidium iodide staining based flow cytometric analysis (reference value: 21.6%). The format is functional. Summed up: (§1)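 4 × 10⁵ A2780 cells cultured 24 h in medium alone or with varying inhibitor concentrations, harvested into hypotonic fluorochrome solution (0.1% sodium citrate, 0.1% Triton X-100, propidium iodide, 100 ug/ml RNase A), and DNA content analysed by flow cytometry. Representative of three independent experiments.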
For orientation: In flow cytometry, cells or beads pass a laser one at a time.

The subject of experiment [5] is A2780. Briefly: Induction of cell cycle arrest in human A2780 cells assessed as accumulation at G1/G0 phase at 0.5 uM after 24 hrs by propidium iodide staining based flow cytometric analysis (reference value: 56.7%). The format is functional. Summed up:
as §1

Experiment [6] has as its system A2780. Briefly: Induction of apoptosis in human A2780 cells assessed as increase in cleaved PARP protein expression at 0.5 to 5 uM after 24 hrs by Western blot analysis. It is filed as functional, cell-based. Conditions: dose 0.5-5 µM. In short, it runs like this: (§2)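 A2780 cells treated for 24 h over a concentration series, then lysates analysed by Western blotting.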

In experiment [7] the test system is A2780. Briefly: Induction of apoptosis in human A2780 cells assessed as reduction in XIAP protein expression after 24 hrs by Western blot analysis. The format is functional, cell-based. Conditions: dose 0.5-5 µM. In short, it runs like this:
as §2

For experiment [8], the target named is Tyrosine-protein kinase Fyn (Homo sapiens) (UniProt P06241). Kind of experiment: Inhibition of recombinant human full length FYN using KVEKIGEGTYGVVYK as substrate incubated for 40 mins by scintillation counting method. In short, it runs like this: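 The 60-kinase diversity panel was run as a radiometric assay with ATP at each kinase's Km(app). Compound was tested at one fixed concentration across all kinases.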

Experiment [9] deals with HCT-116. Briefly: Induction of apoptosis in human HCT-116 cells assessed as increase in p53 protein expression at 0.5 to 5 uM after 24 hrs by Western blot analysis. It is filed as functional, cell-based. Conditions: dose 0.5-5 µM.
Experiment [10] concerns A2780. Briefly: Induction of apoptosis in human A2780 cells assessed as necrotic cells at 0.5 uM after 24 hrs by Annexin V-FITC/PI staining based flow cytometric analysis (reference value: 3.6%). It is filed as functional. Summed up: (§3)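 A2780 cells cultured 24 h in medium alone or with varying inhibitor concentrations, then stained with FITC-annexin V/PI per kit protocol and analysed by flow cytometry. Run in triplicate and repeated at least twice; significance by one-way ANOVA, p < 0.01.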

The test system of experiment [11] is A2780. Briefly: Induction of apoptosis in human A2780 cells assessed as necrotic cells at 5 uM after 24 hrs by Annexin V-FITC/PI staining based flow cytometric analysis (reference value: 3.6%). It is filed as functional. In short, it runs like this: as §3

Active and inactive are the calls of the source.

Chain of Tyrosine-protein kinase Fyn (Homo sapiens) (P06241 2-537 limits assumed): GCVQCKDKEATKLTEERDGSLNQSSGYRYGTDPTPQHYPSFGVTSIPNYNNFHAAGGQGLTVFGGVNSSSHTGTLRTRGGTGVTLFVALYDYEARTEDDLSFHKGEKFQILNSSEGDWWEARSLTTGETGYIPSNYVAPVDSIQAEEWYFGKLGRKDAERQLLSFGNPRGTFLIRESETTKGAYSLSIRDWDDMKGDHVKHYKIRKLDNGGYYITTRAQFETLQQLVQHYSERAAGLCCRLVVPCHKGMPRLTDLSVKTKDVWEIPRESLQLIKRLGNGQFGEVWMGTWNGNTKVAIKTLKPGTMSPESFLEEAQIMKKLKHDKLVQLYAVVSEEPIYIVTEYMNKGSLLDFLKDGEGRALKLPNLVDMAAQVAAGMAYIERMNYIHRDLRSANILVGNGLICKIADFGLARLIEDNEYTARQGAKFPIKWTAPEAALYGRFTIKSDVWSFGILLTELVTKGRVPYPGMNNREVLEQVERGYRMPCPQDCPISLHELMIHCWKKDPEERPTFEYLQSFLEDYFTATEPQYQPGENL

For the molecule `CNc1nc(C)c(-c2nc(Nc3cccc(N4CCN5CCC4CC5)c3)ncc2C)s1`, the GI50 (usually the concentration at which growth is held to half of that of the control) with A2780 [1] is 0.64 µM. In addition, the Ratio Ki in the experiment filed under Homo sapiens was found to be 125. Further, the outcome in the experiment on A2780 [2], in the experiment with A2780 [6] and with HCT-116 [9] was Active. In addition, the Activity entry in the experiment with HCT-116 [3] was “Dose-Dependent Effect”; in the experiment with A2780 [4], 56.5%; with A2780 [5] it was 59.8%; with A2780 [7] it was “Dose-Dependent Effect”; with A2780 [10] it was 1.9%; in the experiment with A2780 [11] it was 5.6%. In experiment [8], the inhibition entry was “Active”.
